Results from different studies.
Each line is one published result; the experiments were not run side by side. ≈ marks a conversion by molar mass, not a printed value.

CN[C@@H]1[C@H](O)[C@H](NC)[C@H]2O[C@@]3(O)C(=O)C[C@@H](C)O[C@H]3O[C@@H]2[C@H]1O
MIC (Proteus mirabilis; microbial growth, broth dilution; ATCC25933): > 200 µg/mL

C=C1CC[C@H](O)C/C1=C/C=C1\CCC[C@]2(C)[C@@H]([C@H](C)CCCC(C)C)CC[C@@H]12
EC50 (Hepatitis C virus; viral replication, inhibitor, luciferase; GETYPE2A; 5 days, replicon): 8.45 µM

COc1ccc2[nH]cc(CCNc3nccc(Nc4cccc5c4ccn5C)n3)c2c1
IC50 (BXPC-3; cell growth or viability, fluorescence; 72 h): 0.008 µM

CC1CC(C)(C)CC2(C1)SC(C)C(=O)N2NC(=O)c1[nH]c2ccc(Cl)cc2c1-c1ccccc1 (stereo not shown)
EC50 (Enterovirus B; viral replication, inhibitor; Vero, B4): > 100 µM

Cl.O[C@]12C=C(c3nccc4c3[nH]c3ccccc34)[C@@H]3CCN(CCCC/C=C\CC1)C[C@@]31C[C@@H]3/C=C\CCCCN3[C@H]12
IC50 (SK-MEL; cell growth or viability, neutral red; 48 h): 0.57 µg/mL

COc1ccc(/C=C\c2cc(F)c(OC)c(OC)c2)cc1O
GI50 (BXPC-3; cell growth or viability, SRB; 48 h): 0.745 µg/mL (≈ 2.45 µM)

Cc1ccc(-c2nc3ccc(C)cn3c2CC(=O)N(C)C)cc1
MIC (Mycobacterium kansasii; microbial growth; 6 days): > 50 µM

COC(=O)c1cc(-c2cccc(NC(=S)NC3CCCCC3)c2)on1
MIC (Acinetobacter baumannii; microbial growth, broth dilution; BAA1605): > 64 µg/mL

C1COCCN1.COc1ccc(/C=C\c2cc(I)c(OC)c(I)c2)cc1OP(=O)(O)O
GI50 (BXPC-3; cell growth or viability, SRB; 48 h): 0.35 µg/mL

N#CC(C#N)=NNc1cccc(Cl)c1
IC50 (human Hepatocyte; cell growth or viability): 4.81 µM

COc1cccc2c1C(=O)c1c(O)c3c(c(O)c1C2=O)C[C@@](O)(C(=O)CO)C[C@@H]3O[C@H]1C[C@H](N)[C@H](O)[C@H](C)O1
IC50 (SK-MEL; cell growth or viability; 48 h): 1.1 µg/mL

CO[C@H]1/C=C/O[C@@]2(C)Oc3c(C)c(O)c4c(O)c(c(/C=N/N5CCN(C)CC5)c(O)c4c3C2=O)NC(=O)/C(C)=C\C=C\[C@H](C)[C@H](O)[C@@H](C)[C@@H](O)[C@@H](C)[C@H](OC(C)=O)[C@@H]1C
MIC (Mycobacterium kansasii; microbial growth; 6 days): < 0.78 µM

COC(=O)c1cc(-c2cccc(NC(=O)Nc3ccc(C(F)(F)F)cc3)c2)on1
MIC (Acinetobacter baumannii; microbial growth, broth dilution; BAA1605): > 64 µg/mL

Cl.Oc1cccc2c1[nH]c1c(C3=CC4(O)CC/C=C\CCCCN5CCC3C3(CC6/C=C\CCCCN6C43)C5)nccc12 (single isomer, unassigned; (+))
IC50 (SK-MEL; cell growth or viability, neutral red; 48 h): 0.78 µg/mL

COC(=O)c1cc(-c2cccc(NC(=S)Nc3ccccc3Cl)c2)on1
MIC (Acinetobacter baumannii; microbial growth, broth dilution; BAA1605): > 64 µg/mL

COc1c(C)c2c(c(O)c1C/C=C(\C)CCC(=O)O)C(=O)OC2
EC50 (Enterovirus B; viral replication, inhibitor; Vero, B4): > 100 µM
